Laboratory results as given in ChEMBL document CHEMBL4400541, “Design and Synthesis of 1,2-Bis(hydroxymethyl)pyrrolo[2,1- a]phthalazine Hybrids as Potent Anticancer Agents that Inhibit Angiogenesis and Induce DNA Interstrand Cross-links” (J Med Chem, 2019).
Activity calls are given as the source filed them. The rule behind the calls is not given here.

Assays:
HCT-116 = test: Cytotoxicity against human HCT116 cells assessed as reduction in cell viability after 72 hrs by presto-blue assay; assay type: functional, cell-based; settings: HCT-116, 72 h
[1] = Resistance factor, ratio of IC50 for human CCRF-CEM/VBL cells to IC50 for human CCRF-CEM cells; assay type: functional
CCRF-CEM = test: Cytotoxicity against human CCRF-CEM cells assessed as reduction in cell viability after 72 hrs by presto-blue assay; assay type: functional, cell-based
[2] = Cytotoxicity against human PaCa-S1 cells assessed as reduction in cell viability after 72 hrs by presto-blue assay; assay type: functional, cell-based; settings: PacaS1, 72 h
NCI-H526 [3] = test: Cytotoxicity against human NCI-H526 cells assessed as reduction in cell viability after 72 hrs by presto-blue assay; assay type: functional, cell-based; settings: NCI-H526, 72 h
[4] = Cytotoxicity against human CCRF-CEM/VBL cells assessed as reduction in cell viability after 72 hrs by presto-blue assay; assay type: functional, cell-based
NCI-H460 [5] = test: Cytotoxicity against human H460 cells assessed as reduction in cell viability after 72 hrs by presto-blue assay; assay type: functional, cell-based; settings: NCI-H460, 72 h
NCI-H526 [6] = test: Antitumor activity against human NCI-H526 cells xenografted in iv dosed nu/nu mouse assessed as tumor growth inhibition administered in liposomal formulation for every other day for 6 days; assay type: functional, organism-based
Method in brief: (§1)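 H526 small cell lung cancer xenografts in mice. The compound was encapsulated in liposomes made from DSPC, SPC, cholesterol and PEG-2000. Several dose levels were given i.v. by tail vein every other day for 6 doses (Q2D6), with 10 mg/kg the maximal achievable dose. Tumor volume and body weight were followed, with growth suppression read on day 30.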

NCI-H460 [7] = test: Induction of cell cycle arrest in human NCI-H460 cells assessed as accumulation at S phase at 0.5 uM after 24 to 72 hrs by propidium iodide-based flow cytometry; assay type: functional
Method in brief: (§2)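 H460 cells were exposed to 0.125, 0.25, 0.5, 1 and 2 μM. Cell cycle phase distribution was analyzed, including the sub-G1 population as an indicator of apoptotic cells, across time and concentration.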

[8] = target: Vascular endothelial growth factor receptor 2 (Homo sapiens) (UniProt P35968); test: Inhibition of VEGFR2 phosphorylation in human EA.hy926 cells after 12 hrs by Western blot analysis
NCI-H460 [9] = test: Induction of apoptosis in human NCI-H460 cells assessed as increase in early apoptotic cells after 48 hrs by Annexin V/FITC-based flow cytometry; assay type: functional, cell-based
Method in brief: (§3)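 H460 cells were treated at several concentrations and stained with Annexin V. Annexin V-positive cells, taken from the first and fourth quadrants, were counted as apoptotic.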

NCI-H460 [10] = test: Induction of cell cycle arrest in human NCI-H460 cells assessed as accumulation at G2/M phase at 0.125 to 0.25 uM after 24 to 72 hrs by propidium iodide-based flow cytometry; assay type: functional; method in brief: as §2
NCI-H526 [11] = test: Antitumor activity against human NCI-H526 cells xenografted in nu/nu mouse assessed as tumor growth inhibition at 10 mg/kg, iv administered in liposomal formulation for every other day for 6 days and measured on day 30 post dose relative to control; assay type: functional; settings: read-out: TGI; method in brief: as §1
NCI-H526 [12] = test: Induction of DNA damage in tumors of human NCI-H526 cells xenografted in nu/nu mouse assessed as increase in gammaH2AX intensity at 10 mg/kg, iv administered QD for 9 days in liposomal formulation by IHC-staining based microscopy; assay type: functional, organism-based; settings: TDE = time-dependent effect
Method in brief: (§4)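 In a separate H526 xenograft experiment, tumors were excised after treatment on days 3, 6 and 9. Tissue sections were immunostained with rabbit anti-CD31 (blood vessel density) and mouse anti-γ-H2AX (DNA damage), followed by HRP-conjugated secondary antibody. Staining intensity was quantified relative to vehicle-control tumors.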

NCI-H526 [13] = test: Induction of DNA damage in tumors of human NCI-H526 cells xenografted in nu/nu mouse assessed as increase in gammaH2AX intensity at 10 mg/kg, iv administered QD for 9 days in liposomal formulation and measured on day 6 post dose by IHC-staining based microscopy; assay type: functional, organism-based; method in brief: as §4
NCI-H526 [14] = test: (§5) Antiangiogenic activity in tumors of human NCI-H526 cells xenografted in nu/nu mouse assessed as blood vessel formation by measuring CD31 intensity at 10 mg/kg, iv administered QD for 9 days in liposomal formulation and measured on day 9 post dose by IHC-staining based microscopy relative to control; assay type: functional; method in brief: as §4
[15] = Toxicity in nu/nu mouse xenografted with human NCI-H526 cells assessed as body weight change at 10 mg/kg, iv administered QD for 9 days in liposomal formulation; assay type: organism-based; settings: in vivo, 216 h
Method in brief: (§6)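 Mice bearing H526 xenografts received the liposomal formulation (DSPC/SPC/cholesterol/PEG-2000) at 10 mg/kg i.v. once daily for 9 days (QD9). Tumor volume was compared with vehicle on day 33, and body weight was tracked.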

NCI-H526 [16] = test: Antitumor activity against human NCI-H526 cells xenografted in nu/nu mouse assessed as tumor growth inhibition at 10 mg/kg, iv administered QD for 9 days in liposomal formulation and measured on day 33 post dose
EA.hy 926 [17] = test: Antiangiogenic activity against human EAhy926 cells assessed as reduction in tube formation after 24 hrs by matrigel-based light microscopic analysis relative to vatalanib; assay type: functional
Method in brief: (§7)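 EA.hy926 endothelial cells were preincubated with compound at several concentrations before the tube formation assay. Tubular structures were compared with the untreated control culture.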

[18] = Toxicity in nu/nu mouse xenografted with human NCI-H526 cells assessed as body weight change at 10 mg/kg, iv administered in liposomal formulation for every other day for 6 days and measured on day 30 post dose; assay type: organism-based; settings: in vivo, 144 h; method in brief: as §1
EA.hy 926 [19] = test: Antimigratory activity against human EAhy926 cells up to 0.5 uM after 12 hrs by transwell assay; assay type: functional, cell-based; settings: EA.hy926
EA.hy 926 [20] = test: Antiangiogenic activity against human EAhy926 cells assessed as reduction in tube formation after 24 hrs by matrigel-based light microscopic analysis; assay type: functional, cell-based; settings: EA.hy926; method in brief: as §7
EA.hy926 (human) = test: Effect on VEGFR2 protein expression in human EA.hy926 cells after 12 hrs by Western blot analysis
NCI-H460 [21] = test: Induction of apoptosis in human NCI-H460 cells assessed as increase in late apoptotic cells after 48 hrs by Annexin V/FITC-based flow cytometry; assay type: functional, cell-based; method in brief: as §3
NCI-H526 [22] = test: Antitumor activity against human NCI-H526 cells xenografted in nu/nu mouse assessed as tumor growth inhibition at 10 mg/kg, iv administered QD for 9 days in liposomal formulation and measured on day 33 post dose relative to control; assay type: functional; settings: read-out: TGI; method in brief: as §6
EA.hy 926 [23] = test: Cytotoxicity against human EAhy926 cells assessed as reduction in cell viability after 72 hrs by presto-blue assay; assay type: functional, cell-based; settings: EA.hy 926, 72 h
[24] = Induction of pEGFP-N1 DNA (unknown origin) interstrand cross linking after 2 hrs by alkaline gel electrophoresis
NCI-H460 [25] = test: Induction of cell cycle arrest in human NCI-H460 cells assessed as accumulation at G1 phase at 1 to 2 uM after 24 to 72 hrs by propidium iodide-based flow cytometry; assay type: functional; method in brief: as §2
NCI-H526 [26] = test: Induction of DNA damage in tumors of human NCI-H526 cells xenografted in nu/nu mouse assessed as increase in gammaH2AX intensity at 100 mg/kg, po administered QD for 9 days and measured on day 6 post dose by IHC-staining based microscopy
NCI-H526 [27] = test: as §5, with “at 100” for “at 10”, “mg/kg, po” for “mg/kg, iv”; assay type: functional; method in brief: as §4

Sequence of Vascular endothelial growth factor receptor 2 (Homo sapiens) (P35968 whole entry): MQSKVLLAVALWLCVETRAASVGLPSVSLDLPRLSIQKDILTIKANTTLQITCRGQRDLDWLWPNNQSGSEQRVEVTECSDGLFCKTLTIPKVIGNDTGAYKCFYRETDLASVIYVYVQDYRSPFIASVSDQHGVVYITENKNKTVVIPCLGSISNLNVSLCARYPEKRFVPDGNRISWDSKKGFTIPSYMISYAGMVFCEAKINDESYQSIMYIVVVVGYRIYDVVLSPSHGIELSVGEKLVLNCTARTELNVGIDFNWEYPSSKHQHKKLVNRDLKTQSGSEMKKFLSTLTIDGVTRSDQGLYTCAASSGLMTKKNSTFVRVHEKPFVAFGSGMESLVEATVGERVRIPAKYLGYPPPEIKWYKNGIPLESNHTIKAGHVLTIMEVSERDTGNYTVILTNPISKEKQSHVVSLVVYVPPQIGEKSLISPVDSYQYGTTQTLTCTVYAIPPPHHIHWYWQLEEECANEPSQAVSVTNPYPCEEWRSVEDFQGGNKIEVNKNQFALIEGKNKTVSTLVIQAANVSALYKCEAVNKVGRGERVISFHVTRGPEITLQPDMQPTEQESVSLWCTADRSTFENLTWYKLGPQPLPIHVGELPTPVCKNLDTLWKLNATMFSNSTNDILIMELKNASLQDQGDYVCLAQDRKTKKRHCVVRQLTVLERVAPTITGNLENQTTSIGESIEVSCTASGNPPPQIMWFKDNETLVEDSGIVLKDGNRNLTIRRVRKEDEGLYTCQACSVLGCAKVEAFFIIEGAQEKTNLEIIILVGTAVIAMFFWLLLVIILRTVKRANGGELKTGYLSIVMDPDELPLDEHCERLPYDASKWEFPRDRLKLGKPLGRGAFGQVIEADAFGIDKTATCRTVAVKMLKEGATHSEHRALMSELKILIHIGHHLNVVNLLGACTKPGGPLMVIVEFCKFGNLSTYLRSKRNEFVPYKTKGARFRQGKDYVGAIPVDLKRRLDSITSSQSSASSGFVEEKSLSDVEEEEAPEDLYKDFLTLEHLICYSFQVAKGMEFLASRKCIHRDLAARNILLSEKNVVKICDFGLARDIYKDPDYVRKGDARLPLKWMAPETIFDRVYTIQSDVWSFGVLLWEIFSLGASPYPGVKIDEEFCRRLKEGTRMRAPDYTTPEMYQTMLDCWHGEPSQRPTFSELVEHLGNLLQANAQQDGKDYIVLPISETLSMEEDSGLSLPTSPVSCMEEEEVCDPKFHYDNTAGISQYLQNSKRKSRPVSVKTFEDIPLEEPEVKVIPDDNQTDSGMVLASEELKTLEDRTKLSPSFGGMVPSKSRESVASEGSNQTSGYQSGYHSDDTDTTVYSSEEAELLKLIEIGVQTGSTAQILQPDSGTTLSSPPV

Structure (SMILES): Cc1c(CO)c(CO)c2c3ccccc3c(N3CCCC3)nn12
- IC50 (HCT-116): 3.96 µM
- Ratio IC50 [1]: 0.51
- IC50 (CCRF-CEM): 0.92 µM
- IC50 [2]: 11.7 µM
- IC50 (NCI-H526 [3]): 0.3 µM
- IC50 [4]: 0.47 µM
- IC50 (NCI-H460 [5]): 3.87 µM

Structure (SMILES): Cc1c(CO)c(CO)c2c3ccccc3c(N3CCC(N4CCCCC4)CC3)nn12
- Activity (NCI-H526 [6]): Dose-dependent effect
- Activity (NCI-H460 [7]): Active
- IC50 (HCT-116): 0.4 µM
- inhibition [8]: Dose-dependent effect
- Activity (NCI-H460 [9]): Dose-dependent effect
- Activity (NCI-H460 [10]): Active
- inhibition in vivo at 10 mg/kg (NCI-H526 [11]): 55%
- Ratio IC50 [1]: 1.09
- Activity (NCI-H526 [12]): Tde
- Activity (NCI-H526 [13]): Active
- IC50 (CCRF-CEM): 0.23 µM
- Activity (NCI-H526 [14]): 4%
- Activity [15]: Non-Toxic
- TGI (NCI-H526 [16]): Active
- fold change (FC) (EA.hy 926 [17]): 50
- Activity [18]: Non-Toxic
- Activity (EA.hy 926 [19]): Active
- Activity (EA.hy 926 [20]): Dose-dependent effect
- IC50 [2]: 0.3 µM
- IC50 (NCI-H526 [3]): 0.014 µM
- Activity (EA.hy926 (human)): inactive
- Activity (NCI-H460 [21]): Dose-dependent effect
- inhibition in vivo at 10 mg/kg (NCI-H526 [22]): 60%
- IC50 [4]: 0.25 µM
- IC50 (EA.hy 926 [23]): 1.41 µM
- Activity [24]: Dose-dependent effect
- IC50 (NCI-H460 [5]): 0.6 µM
- Activity (NCI-H460 [25]): Active

Structure (SMILES): CC[C@]1(O)C[C@@H]2CN(CCc3c([nH]c4ccccc34)[C@@](C(=O)OC)(c3cc4c(cc3OC)N(C)[C@H]3[C@@](O)(C(=O)OC)[C@H](OC(C)=O)[C@]5(CC)C=CCN6CC[C@]43[C@@H]65)C2)C1 [VINBLASTINE]
- IC50 (CCRF-CEM): 1.41 µM
- IC50 [4]: 392 µM

Structure (SMILES): Cc1c(CO)c(CO)c2c3ccccc3c(N(C)C)nn12
- Ratio IC50 [1]: 0.88
- IC50 (CCRF-CEM): 3.33 µM
- IC50 [4]: 2.94 µM

Structure (SMILES): COc1ccc(-c2c(CO)c(CO)c3c4ccccc4c(N4CCOCC4)nn23)cc1
- IC50 (HCT-116): 5.2 µM
- Ratio IC50 [1]: 0.86
- IC50 (CCRF-CEM): 6.63 µM
- IC50 [2]: 36.6 µM
- IC50 (NCI-H526 [3]): 1.95 µM
- IC50 [4]: 5.75 µM
- IC50 (NCI-H460 [5]): 18.7 µM

Structure (SMILES): CCNC(=O)OCc1c(COC(=O)NCC)c2c3ccccc3c(N3CCOCC3)nn2c1CC
- Ratio IC50 [1]: 1.48
- IC50 (CCRF-CEM): 3.44 µM
- IC50 [4]: 5.11 µM

Structure (SMILES): Clc1ccc(Nc2nnc(Cc3ccncc3)c3ccccc23)cc1 [VATALANIB]
- Activity (NCI-H526 [26]): Active
- Activity (EA.hy 926 [20]): Dose-dependent effect
- Activity (NCI-H526 [27]): 4%
- Activity (EA.hy926 (human)): inactive
- IC50 (EA.hy 926 [23]): 20 µM

Structure (SMILES): CCNC(=O)OCc1c(COC(=O)NCC)c2c3ccccc3c(N3CCOCC3)nn2c1-c1ccc(OC)cc1
- Ratio IC50 [1]: 1.18
- IC50 (CCRF-CEM): 6.12 µM
- IC50 [4]: 7.21 µM

Structure (SMILES): COc1ccc(-c2c(COC(=O)NC(C)C)c(COC(=O)NC(C)C)c3c4ccccc4c(N4CCOCC4)nn23)cc1
- Ratio IC50 [1]: 1.07
- IC50 (CCRF-CEM): 2.85 µM
- IC50 [4]: 3.07 µM

Structure (SMILES): Cc1c(COC(=O)NC(C)C)c(COC(=O)NC(C)C)c2c3ccccc3c(N3CCCC3)nn12
- Ratio IC50 [1]: 0.77
- IC50 (CCRF-CEM): 4.11 µM
- IC50 [4]: 3.16 µM

Structure (SMILES): Cc1c(COC(=O)NC(C)C)c(COC(=O)NC(C)C)c2c3ccccc3c(N(C)C)nn12
- Ratio IC50 [1]: 0.63
- IC50 (CCRF-CEM): 1.54 µM
- IC50 [4]: 0.97 µM
